{"source": "ChEMBL document CHEMBL1127344", "about": "“Tridentate ligands containing the SNS donor atom set as a novel backbone for the development of technetium brain-imaging agents” (J Med Chem, 1994)", "key": {"Mus musculus [1]": {"species": "Mus musculus", "assay": "Tested for biodistribution of compound at 60 min in mice iver", "format": "ADME, organism-based, Liver", "settings": "in vivo, 1 h", "summary_of_the_method": "(§1)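 Male Swiss albino mice, at least five per group, received HPLC-purified 99mTc complex by tail vein. The complex was reconstituted in 50% methanol (0.1 mL, 2-3 μCi). Mice were killed by cardiectomy under light ether at 1-60 min pi. Organs were weighed and γ-counted against a 1% injected-dose standard to give % dose/organ. Blood and muscle were taken as 7% and 43% of body weight.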"}, "Mus musculus [2]": {"species": "Mus musculus", "assay": "Tested for biodistribution of compound at 10 min in mice kidney", "format": "ADME, organism-based", "settings": "in vivo", "summary_of_the_method": "(§2)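 Male Swiss albino mice, at least five per group, received 0.1 mL (2-3 μCi) of HPLC-purified 99mTc complex reconstituted in 50% methanol by tail vein. They were killed by cardiectomy under light ether anesthesia at set times (1-60 min pi). Organs were weighed and γ-counted against a 1% injected-dose standard to give % dose/organ. Blood and muscle were taken as 7% and 43% of body weight.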"}, "Mus musculus [3]": {"species": "Mus musculus", "assay": "Tested for biodistribution of compound at 30 min in mice stomach", "format": "ADME, organism-based", "settings": "in vivo, 0.5 h", "summary_of_the_method": "as §2"}, "Mus musculus [4]": {"species": "Mus musculus", "assay": "Tested for biodistribution of compound at 60 min in mice brain", "format": "ADME, organism-based", "settings": "in vivo, 1 h", "summary_of_the_method": "as §1"}, "Mus musculus [5]": {"species": "Mus musculus", "assay": "Tested for biodistribution of compound at 60 min in mice urine", "format": "ADME, organism-based", "settings": "in vivo, 1 h", "summary_of_the_method": "as §1"}, "Mus musculus [6]": {"species": "Mus musculus", "assay": "Tested for biodistribution of compound at 30 min in mice lungs", "format": "ADME, organism-based, Lung", "settings": "in vivo, 0.5 h", "summary_of_the_method": "as §2"}, "Mus musculus [7]": {"species": "Mus musculus", "assay": "Tested for biodistribution of compound at 1 min in mice blood", "format": "ADME, organism-based", "settings": "in vivo", "summary_of_the_method": "as §2"}, "Mus musculus [8]": {"species": "Mus musculus", "assay": "Tested for biodistribution of compound at 5 min in mice spleen", "format": "ADME, organism-based", "settings": "in vivo", "summary_of_the_method": "as §1"}, "Mus musculus [9]": {"species": "Mus musculus", "assay": "Tested for biodistribution of compound at 1 min in mice liver", "format": "ADME, organism-based", "settings": "in vivo", "summary_of_the_method": "as §2"}, "Mus musculus [10]": {"species": "Mus musculus", "assay": "Tested for biodistribution of compound at 10 min in mice urine", "format": "ADME, organism-based", "settings": "in vivo", "summary_of_the_method": "as §2"}, "Mus musculus [11]": {"species": "Mus musculus", "assay": "Tested for biodistribution of compound at 5 min in mice kidney", "format": "ADME, organism-based", "settings": "in vivo", "summary_of_the_method": "as §1"}, "Mus musculus [12]": {"species": "Mus musculus", "assay": "Tested for biodistribution of compound at 5 min in mice brain", "format": "ADME, organism-based", "settings": "in vivo", "summary_of_the_method": "as §1"}, "Mus musculus [13]": {"species": "Mus musculus", "assay": "Tested for biodistribution of compound at 1 min in mice brain", "format": "ADME, organism-based", "settings": "in vivo", "summary_of_the_method": "as §2"}, "Mus musculus [14]": {"species": "Mus musculus", "assay": "Tested for biodistribution of compound at 30 min in mice muscle", "format": "ADME, organism-based, Muscle tissue", "settings": "in vivo, 0.5 h", "summary_of_the_method": "as §2"}, "Mus musculus [15]": {"species": "Mus musculus", "assay": "Tested for biodistribution of compound at 1 min in mice lungs", "format": "ADME, organism-based, Lung", "settings": "in vivo", "summary_of_the_method": "as §2"}, "Mus musculus [16]": {"species": "Mus musculus", "assay": "Tested for biodistribution of compound at 30 min in mice urine", "format": "ADME, organism-based", "settings": "in vivo, 0.5 h", "summary_of_the_method": "as §2"}, "Mus musculus [17]": {"species": "Mus musculus", "assay": "Tested for biodistribution of compound at 5 min in mice intestine", "format": "ADME, organism-based", "settings": "in vivo", "summary_of_the_method": "as §1"}, "Mus musculus [18]": {"species": "Mus musculus", "assay": "Tested for biodistribution of compound at 5 min in mice stomach", "format": "ADME, organism-based", "settings": "in vivo", "summary_of_the_method": "as §1"}, "Mus musculus [19]": {"species": "Mus musculus", "assay": "Tested for biodistribution of compound at 10 min in mice spleen", "format": "ADME, organism-based", "settings": "in vivo", "summary_of_the_method": "as §2"}, "Mus musculus [20]": {"species": "Mus musculus", "assay": "Tested for biodistribution of compound at 10 min in mice blood", "format": "ADME, organism-based", "settings": "in vivo", "summary_of_the_method": "as §2"}, "Mus musculus [21]": {"species": "Mus musculus", "assay": "Tested for biodistribution of compound at 1 min in mice muscle", "format": "ADME, organism-based, Muscle tissue", "settings": "in vivo", "summary_of_the_method": "as §2"}, "Mus musculus [22]": {"species": "Mus musculus", "assay": "Tested for biodistribution of compound at 60 min in mice kidney", "format": "ADME, organism-based", "settings": "in vivo, 1 h", "summary_of_the_method": "as §1"}, "Mus musculus [23]": {"species": "Mus musculus", "assay": "Tested for biodistribution of compound at 60 min in mice heart", "format": "ADME, organism-based", "settings": "in vivo, 1 h", "summary_of_the_method": "as §1"}, "Mus musculus [24]": {"species": "Mus musculus", "assay": "Tested for biodistribution of compound at 10 min in mice intestine", "format": "ADME, organism-based", "settings": "in vivo", "summary_of_the_method": "as §2"}, "Mus musculus [25]": {"species": "Mus musculus", "assay": "Tested for biodistribution of compound at 30 min in mice intestine", "format": "ADME, organism-based", "settings": "in vivo, 0.5 h", "summary_of_the_method": "as §2"}, "Mus musculus [26]": {"species": "Mus musculus", "assay": "Tested for biodistribution of compound at 5 min in mice iver", "format": "ADME, organism-based, Liver", "settings": "in vivo", "summary_of_the_method": "as §1"}, "Mus musculus [27]": {"species": "Mus musculus", "assay": "Tested for biodistribution of compound at 30 min in mice spleen", "format": "ADME, organism-based", "settings": "in vivo, 0.5 h", "summary_of_the_method": "as §2"}}, "data": [{"substance": "[4-methoxythio)phenolato][N,N-bis(2-mercaptoethyl)-2-(ethylthio)ethylamine] oxotechnetium", "values": [{"measurement": "Dose/organ", "setting": "Mus musculus [1]", "result": 18.03, "unit": "%"}, {"measurement": "Dose/organ", "setting": "Mus musculus [2]", "result": 1.76, "unit": "%"}, {"measurement": "Dose/organ", "setting": "Mus musculus [3]", "result": 0.37, "unit": "%"}, {"measurement": "Dose/organ", "setting": "Mus musculus [4]", "result": 0.15, "unit": "%"}, {"measurement": "Dose/organ", "setting": "Mus musculus [5]", "result": 1.79, "unit": "%"}, {"measurement": "Dose/organ", "setting": "Mus musculus [6]", "result": 0.52, "unit": "%"}, {"measurement": "Dose/organ", "setting": "Mus musculus [7]", "result": 5.77, "unit": "%"}, {"measurement": "Dose/organ", "setting": "Mus musculus [8]", "result": 0.21, "unit": "%"}, {"measurement": "Dose/organ", "setting": "Mus musculus [9]", "result": 3.58, "unit": "%"}, {"measurement": "Dose/organ", "setting": "Mus musculus [10]", "result": 0.27, "unit": "%"}, {"measurement": "Dose/organ", "setting": "Mus musculus [11]", "result": 2.45, "unit": "%"}, {"measurement": "Dose/organ", "setting": "Mus musculus [12]", "result": 2.43, "unit": "%"}, {"measurement": "Dose/organ", "setting": "Mus musculus [13]", "result": 3.68, "unit": "%"}, {"measurement": "Dose/organ", "setting": "Mus musculus [14]", "result": 10.41, "unit": "%"}, {"measurement": "Dose/organ", "setting": "Mus musculus [15]", "result": 5.25, "unit": "%"}, {"measurement": "Dose/organ", "setting": "Mus musculus [16]", "result": 0.77, "unit": "%"}, {"measurement": "Dose/organ", "setting": "Mus musculus [17]", "result": 9.31, "unit": "%"}, {"measurement": "Dose/organ", "setting": "Mus musculus [18]", "result": 0.73, "unit": "%"}, {"measurement": "Dose/organ", "setting": "Mus musculus [19]", "result": 0.16, "unit": "%"}, {"measurement": "Dose/organ", "setting": "Mus musculus [20]", "result": 1.24, "unit": "%"}, {"measurement": "Dose/organ", "setting": "Mus musculus [21]", "result": 34.39, "unit": "%"}, {"measurement": "Dose/organ", "setting": "Mus musculus [22]", "result": 0.54, "unit": "%"}, {"measurement": "Dose/organ", "setting": "Mus musculus [23]", "result": 0.05, "unit": "%"}, {"measurement": "Dose/organ", "setting": "Mus musculus [24]", "result": 15.44, "unit": "%"}, {"measurement": "Dose/organ", "setting": "Mus musculus [25]", "result": 43.12, "unit": "%"}, {"measurement": "Dose/organ", "setting": "Mus musculus [26]", "result": 16.97, "unit": "%"}, {"measurement": "Dose/organ", "setting": "Mus musculus [27]", "result": 0.06, "unit": "%"}]}]}
